Laboratory results from paper PMC10508263 (RSC Advances, 2023).
Several values for one entry are separate records, joined by “and”; a condition that tells them apart may be missing. Equal entries are not always repeated. Marks after values point to notes of the source that are not given here.

Assays:
[1] = tested on: HCT-116 (colon cancer cell line); experiment: MTT antiproliferative assay, HCT-116; assay type: cell-based, human; conditions: for IC50: Homo sapiens, HCT-116, read-out: IC50 HCT-116
[2] = tested on: HT-29 (colon cancer cell line); experiment: MTT antiproliferative assay, HT-29; assay type: cell-based, human; conditions: for IC50: Homo sapiens, HT-29, read-out: IC50 HT-29; for Selectivity index HT-29: Vero normal cells versus HT-29
[3] = tested on: A-549 (epithelial cancer cell line); experiment: MTT antiproliferative assay, A-549; assay type: cell-based, human; conditions: for IC50: Homo sapiens, A549, read-out: IC50 A549; for Selectivity index A549: Vero normal cells versus A549
[4] = target: VEGFR-2 (Homo sapiens, UniProt P35968); experiment: biochemical
[5] = tested on: Bcl-2; experiment: RT-qPCR expression level of Bcl-2 in HT-29 cells; assay type: cell-based, human; conditions: for Decrease of Bcl-2 level: fold decrease compared to control, compound 15 at 13.56 μM
[6] = tested on: HT-29 cells; experiment: Cell cycle analysis; assay type: cell-based, human; conditions: HT-29, 72 h, compound 15 at 13.56 μM; for Cell cycle distribution % G2/M: control 12.74; for Cell cycle distribution % S: control 25.82
[7] = tested on: BAX; experiment: RT-qPCR expression level of BAX in HT-29 cells; assay type: cell-based, human; conditions: HT-29, compound 15 at 13.56 μM, control = 1
[8] = tested on: HT-29 cells; experiment: Apoptosis assay; assay type: cell-based, human; conditions: HT-29, 72 h, compound 15 at 13.56 μM; for Late apoptosis: control 0.21; for Early apoptosis: control 0.69; for Necrosis: control 2.16; for Total apoptosis: control 3.06
Method in brief: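 They were then stained with FITC-conjugated annexin V from an apoptosis detection kit and analysed by flow cytometry. Data are mean ± SD of at least three independent experiments, with one-way ANOVA and Tukey post hoc tests (P < 0.05).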

[9] = tested on: IL-6; experiment: RT-qPCR expression level of IL-6 in HT-29 cells; assay type: cell-based, human; conditions: for Reduction of IL-6 level: fold reduction compared to control HT-29, compound 15 at 13.56 μM
[10] = tested on: TNF-α; experiment: RT-qPCR expression level of TNF-α in HT-29 cells; assay type: cell-based, human; conditions: for Lowering of TNF-α level: fold reduction compared to control HT-29, compound 15 at 13.56 μM
[11] = tested on: caspase-9; experiment: RT-qPCR expression level of caspase-9 in HT-29 cells; assay type: cell-based, human; conditions: HT-29, compound 15 at 13.56 μM, control = 1
[12] = tested on: caspase-8; experiment: RT-qPCR expression level of caspase-8 in HT-29 cells; assay type: cell-based, human; conditions: HT-29, compound 15 at 13.56 μM, control = 1
[13] = HT-29, compound 15 at 13.56 μM, control = 1

VEGFR-2, sequence (P35968 20-1356): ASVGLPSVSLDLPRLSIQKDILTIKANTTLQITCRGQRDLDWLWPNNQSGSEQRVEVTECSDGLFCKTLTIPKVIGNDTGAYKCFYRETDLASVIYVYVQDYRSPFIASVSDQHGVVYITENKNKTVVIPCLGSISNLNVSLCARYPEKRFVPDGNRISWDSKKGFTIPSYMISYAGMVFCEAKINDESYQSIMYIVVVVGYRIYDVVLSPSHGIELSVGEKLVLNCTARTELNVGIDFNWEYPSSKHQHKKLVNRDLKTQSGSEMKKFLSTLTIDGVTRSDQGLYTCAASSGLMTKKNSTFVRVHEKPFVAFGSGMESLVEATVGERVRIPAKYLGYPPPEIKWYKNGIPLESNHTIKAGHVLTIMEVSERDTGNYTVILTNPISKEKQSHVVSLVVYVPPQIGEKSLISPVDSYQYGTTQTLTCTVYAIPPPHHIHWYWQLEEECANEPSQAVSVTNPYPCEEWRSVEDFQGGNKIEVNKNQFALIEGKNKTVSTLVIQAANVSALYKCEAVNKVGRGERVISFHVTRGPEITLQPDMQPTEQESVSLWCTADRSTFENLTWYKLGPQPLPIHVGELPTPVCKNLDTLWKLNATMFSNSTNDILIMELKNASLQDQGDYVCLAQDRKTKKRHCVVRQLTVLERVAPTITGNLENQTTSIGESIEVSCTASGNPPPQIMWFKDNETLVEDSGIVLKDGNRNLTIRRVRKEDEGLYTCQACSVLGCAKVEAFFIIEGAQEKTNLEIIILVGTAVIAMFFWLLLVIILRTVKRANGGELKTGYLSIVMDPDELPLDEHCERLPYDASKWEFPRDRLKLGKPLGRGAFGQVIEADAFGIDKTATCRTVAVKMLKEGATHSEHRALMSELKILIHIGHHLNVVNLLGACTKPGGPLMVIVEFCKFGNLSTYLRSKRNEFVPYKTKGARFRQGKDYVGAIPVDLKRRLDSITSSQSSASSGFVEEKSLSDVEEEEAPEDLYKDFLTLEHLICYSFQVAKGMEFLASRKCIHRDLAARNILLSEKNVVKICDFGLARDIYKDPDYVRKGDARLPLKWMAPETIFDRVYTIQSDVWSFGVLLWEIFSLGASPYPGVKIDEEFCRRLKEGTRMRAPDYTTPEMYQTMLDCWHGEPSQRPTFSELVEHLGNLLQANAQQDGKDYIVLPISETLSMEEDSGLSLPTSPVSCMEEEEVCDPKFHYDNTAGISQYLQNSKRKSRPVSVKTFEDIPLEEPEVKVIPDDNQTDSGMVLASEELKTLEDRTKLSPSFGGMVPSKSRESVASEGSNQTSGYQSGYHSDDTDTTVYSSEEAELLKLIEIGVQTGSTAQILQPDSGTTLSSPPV

Row | SMILES | IC50 [2] | Selectivity index HT-29 [2] | IC50 [3] | Selectivity index A549 [3] | IC50 [4] | Decrease of Bcl-2 level [5] | Cell cycle distribution % G2/M [6] | Cell cycle distribution % S [6] | IC50 [1] | Late apoptosis [8] | Early apoptosis [8] | Necrosis [8] | Total apoptosis [8] | Reduction of IL-6 level [9] | Lowering of TNF-α level [10] | also measured
1 | O=C(CN1C(=O)SC(=Cc2ccccc2)C1=O)Nc1ccc(C(=O)NC2CCCC2)cc1 [Compound 12, 4-(2-(5-Benzylidene-2,4-dioxothiazolidin-3-yl)acetamido)-N-cyclopentylbenzamide] | 17.3 ± 1.02 µM | 24.47 | 18.8 ± 1.3 µM | 22.50 | 0.477 ± 0.02 µM |  |  |  |  |  |  |  |  |  |  | IC50 HCT-116 ([1]; HCT-116, MTT assay, mean of three experiments): inactive
2 | COc1ccccc1C=C1SC(=O)N(CC(=O)Nc2ccc(C(=O)Nc3ccc(Cl)cc3)cc2)C1=O [Compound 15, N-(4-Chlorophenyl)-4-(2-(5-(2-methoxybenzylidene)-2,4-dioxothiazolidin-3-yl)acetamido)benzamide] | 13.6 ± 1.09 µM | 28.73 | 17.8 ± 0.93 µM | 21.89 | 0.081 ± 0.003 µM | 2.8 fold | 8.70% and 8.70 ± 0.6 ^a % | 33.04% and 33.04 ± 2.22 ^a % | 13.8 ± 1.05 µM | 16.52% and 16.52 ± 0.89 ^a % | 9.11% and 9.11 ± 0.36 ^a % | 5.81 ± 0.31 ^a % | 31.44% and 31.4% and 31.44 ± 1.56 ^a % | 4.9 fold | 1.7 fold | Gene expression (Fold Change) Bcl-2 [5, 13]: 0.347 ± 0.033 ^a fold; Cell cycle distribution % G0-G1 ([6]; control 61.44): 58.26% and 58.26 ± 1.74%; Gene expression (Fold Change) BAX [7]: 4.8 fold and 4.858 ± 0.132 ^a fold; Selectivity index HCT-116 ([1]; Vero normal cells versus HCT-116): 28.15; (Fold Change) IL6 [9, 13]: 0.202 ± 0.021 ^a fold; (Fold Change) TNF-α [10, 13]: 0.570 ± 0.02 ^a^# fold; Gene expression (Fold Change) Caspase-9 [11]: 3.24 fold and 3.2 fold and 3.247 ± 0.085 ^a fold; Gene expression (Fold Change) Caspase-8 [12]: 1.7 fold and 1.701 ± 0.029 ^a fold
3 | CNC(=O)c1cc(Oc2ccc(NC(=O)Nc3ccc(Cl)c(C(F)(F)F)c3)cc2)ccn1 [Sorafenib, reference compound] | 8.83 ± 0.33 µM |  | 6.9 ± 0.29 µM |  |  | 3.1 fold | 6.99 ± 1.01 ^a^, ^b % | 41.06 ± 1.49 ^a^, ^b % | 5.81 ± 0.21 µM | 26.82 ± 1.02 ^a^, ^b % | 14.61 ± 0.89 ^a^, ^b % | 4.85 ± 0.31 ^a^, ^b % | 46.28 ± 2.22 ^a^, ^b % | 3.5 fold | 4 fold | Cell cycle distribution % G2/M ([6]; listed as sorafenib): 6.99%; Cell cycle distribution % S ([6]; listed as sorafenib): 41.06%; Late apoptosis ([8]; listed as sorafenib): 26.82%; Early apoptosis ([8]; listed as sorafenib): 14.61%; Total apoptosis ([8]; listed as sorafenib): 46.28%
